In series [1] the test system is Salmonella typhimurium. The series is described as follows: Antibacterial activity against 1 MOI Salmonella enterica subsp. enterica serovar Typhimurium infected in mouse J774A1 cells assessed as reduction in bacterial growth at 50 uM after 24 hrs. The format is functional, J774.A1. Further details: scale not given: the % may be the effect or the level left. A digest of the protocol: (§1)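 J774A.1 cells or thioglycolate-elicited BALB/c peritoneal macrophages seeded at 200,000/well, overnight 37°C 5% CO2; infected with GFP strain SDT1416, 1 h invasion, washed, 1 h in DMEM with 15 μg/ml gentamicin. Then fresh DMEM plus 15 μg/ml gentamicin with or without peptide (DMSO vehicle) for 24 h at 37°C; macrophages lysed with 1% Triton X-100, plated on LB agar for CFU.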

Series [2] concerns Salmonella typhimurium. Put plainly: Antibacterial activity against 1 MOI Salmonella enterica subsp. enterica serovar Typhimurium infected in mouse peritoneal macrophages assessed as reduction in bacterial growth at 150 uM after 24 hrs relative to DMSO control. Further details: scale not given: the % may be the effect or the level left; call rule not given here. The format is functional. An outline of the steps: as §1

Series [3] deals with J774.A1. Put plainly: Drug uptake in mouse J774A1 cells at 10 uM after 4 hrs at 4 degC by confocal laser microscopy. The format is ADME, cell-based. The following applies: j774.a1, 4 h. A digest of the protocol: (§2)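 Cells were seeded at 200,000 per chamber-slide well and left to adhere overnight at 37°C. They were then exposed in DMEM to peptide carrying an N-terminal rhodamine label, at 37°C or, where stated, 4°C. Cells were washed three times in PBS, fixed in 4% paraformaldehyde for 30 min, and mounted in antifade. Optical slices near the cell centre were imaged by confocal laser microscopy.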

The nature of series [4]: Cytotoxicity against mouse peritoneal macrophages assessed as live cells at 100 uM by calcein AM assay. The format is cell-based, Peritoneal macrophage cell. The following applies: read-out: Activity. An outline of the steps:
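Cells seeded at 300,000/well and allowed to adhere, then given fresh DMEM with or without peptide for 24 h. Cells trypsinized, stained with a mammalian Live/Dead viability/cytotoxicity kit and analyzed by flow cytometry. Wilcoxon exact test.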

Series [5] relates to J774.A1. The series is described as follows: Drug uptake in mouse J774A1 cells at 1 uM after 4 hrs by confocal laser microscopy. The format is ADME, cell-based. The conditions noted are these: j774.a1, 4 h. A digest of the protocol:
as §2

The structures appear in SMILES notation.

Regarding `N=C(N)NCCC[C@@H](NC(=O)[C@@H](CS)NC(=O)[C@@H](Cc1ccc(O)cc1)NC(=O)[C@@H](Cc1c[nH]c2ccccc12)NC(=O)[C@@H](CCCNC(=N)N)NC(=O)[C@H](N)Cc1c[nH]c2ccccc12)C(=O)O`, the Activity in series [1] stood at 68.5%; in series [2], 83%. The Drug uptake result in series [3] is given as “Not Active”; in series [5], “Active”. Besides, the viability at 100 µM in series [4] was 94.4%.

Source of the values: ChEMBL document CHEMBL1255440, “An antimicrobial peptide that targets DNA repair intermediates in vitro inhibits Salmonella growth within murine macrophages” (Antimicrob Agents Chemother, 2010).
